Data: ChEMBL document CHEMBL1122837, “Angiotensin converting enzyme inhibitors: N-substituted D-glutamic acid gamma dipeptides” (J Med Chem, 1985)

Experiments:
[1] = biological target: T1, Angiotensin-converting enzyme (Oryctolagus cuniculus, UniProt P12822); assay: In vitro inhibition of angiotensin I converting enzyme from rabbit lung; type: tissue-based
T1 sequence (P12822 whole entry): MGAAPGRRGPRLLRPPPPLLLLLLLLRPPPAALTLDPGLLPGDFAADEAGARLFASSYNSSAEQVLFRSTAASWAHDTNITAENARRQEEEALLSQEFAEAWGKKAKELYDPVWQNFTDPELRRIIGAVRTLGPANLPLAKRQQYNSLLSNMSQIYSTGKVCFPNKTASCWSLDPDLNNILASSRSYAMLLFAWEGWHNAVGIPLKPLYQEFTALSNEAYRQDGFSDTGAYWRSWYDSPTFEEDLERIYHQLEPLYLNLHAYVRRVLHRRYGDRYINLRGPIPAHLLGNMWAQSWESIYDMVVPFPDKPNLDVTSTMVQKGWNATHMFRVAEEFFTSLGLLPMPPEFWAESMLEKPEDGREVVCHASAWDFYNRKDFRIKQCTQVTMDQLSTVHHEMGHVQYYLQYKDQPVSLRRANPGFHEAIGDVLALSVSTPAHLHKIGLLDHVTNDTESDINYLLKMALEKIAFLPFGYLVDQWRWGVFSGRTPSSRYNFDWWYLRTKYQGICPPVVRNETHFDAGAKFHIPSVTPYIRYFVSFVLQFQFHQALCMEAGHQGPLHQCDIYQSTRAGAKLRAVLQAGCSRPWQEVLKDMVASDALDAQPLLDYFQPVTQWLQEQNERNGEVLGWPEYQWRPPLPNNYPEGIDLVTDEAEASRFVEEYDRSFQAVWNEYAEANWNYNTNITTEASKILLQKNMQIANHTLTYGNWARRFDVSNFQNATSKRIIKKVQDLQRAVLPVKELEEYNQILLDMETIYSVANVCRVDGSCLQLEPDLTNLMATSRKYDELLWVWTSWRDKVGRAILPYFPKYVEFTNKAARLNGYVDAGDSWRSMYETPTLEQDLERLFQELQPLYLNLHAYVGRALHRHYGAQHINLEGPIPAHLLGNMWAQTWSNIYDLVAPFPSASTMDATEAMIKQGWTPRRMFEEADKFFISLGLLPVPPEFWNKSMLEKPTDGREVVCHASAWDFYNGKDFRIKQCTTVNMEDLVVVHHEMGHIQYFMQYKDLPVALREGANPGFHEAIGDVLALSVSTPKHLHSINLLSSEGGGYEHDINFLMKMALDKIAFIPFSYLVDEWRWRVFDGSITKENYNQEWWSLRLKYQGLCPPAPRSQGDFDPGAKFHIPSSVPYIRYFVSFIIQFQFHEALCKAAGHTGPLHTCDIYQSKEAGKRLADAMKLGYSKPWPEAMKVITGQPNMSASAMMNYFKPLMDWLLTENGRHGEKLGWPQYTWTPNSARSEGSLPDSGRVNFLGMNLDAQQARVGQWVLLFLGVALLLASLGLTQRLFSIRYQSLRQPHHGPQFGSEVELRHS

Rattus norvegicus [2] = assay: Percent inhibitory activity against angiotensin I pressor response 15 min after intravenous administration at dose 1 mg/kg; type: functional; details: 0.25 h
Summary of the method: (§1)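 Normotensive rats received the test compound intravenously. The angiotensin I pressor response was measured 15 min after dosing and reported as percent inhibition.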

Rattus norvegicus [3] = assay: Percent inhibitory activity against angiotensin I pressor response 2 hr after peroral administration at dose 10 mg/kg; type: functional; details: route oral
Summary of the method: (§2)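 Normotensive rats were dosed orally. The angiotensin I pressor response was followed, and the maximum percent inhibition 2 h after administration was reported.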

Rattus norvegicus [4] = assay: Percent inhibitory activity against angiotensin I pressor response 15 min after intravenous administration at dose 0.1 mg/kg; type: functional; details: 0.25 h; summary of the method: as §1
Rattus norvegicus [5] = assay: Percent inhibitory activity against angiotensin I pressor response 2 hr after peroral administration at dose 1 mg/kg; type: functional; details: route oral; summary of the method: as §2

SMILES	IC50 [1]	also measured
NCCCCC(N)C(=O)N[C@H](CCC(=O)N1c2ccccc2C[C@H]1C(=O)O)C(=O)O (some centres undefined)	188 nM	
O=C(N[C@H](CCC(=O)N1CCC[C@H]1C(=O)O)C(=O)O)OCc1ccccc1	50 nM	
CN(C)CCCOC(=O)[C@@H]1Cc2ccccc2N1C(=O)CC[C@@H](NC(=O)OCc1ccccc1)C(=O)O	37 nM	
O=C(O)[C@@H](CCC(=O)N1c2ccccc2C[C@H]1C(=O)O)NCc1ccccc1	300 nM	
O=C(N[C@@H](CCC(=O)N1c2ccccc2CC1C(=O)O)C(=O)O)OCc1ccccc1 (some centres undefined)	500 nM	
O=C(N[C@H](CCC(=O)N1Cc2ccccc2C[C@H]1C(=O)O)C(=O)O)OCc1ccccc1	14 nM	
O=C(N[C@H](CCC(=O)N1c2ccccc2C[C@H]1C(=O)O)C(=O)O)c1ccccn1	57 nM	
CC(=O)N[C@H](CCC(=O)N1c2ccccc2C[C@H]1C(=O)O)C(=O)O	95 nM	
O=C(N[C@H](CCC(=O)N1C[C@H]2CCCC[C@H]2C[C@H]1C(=O)O)C(=O)O)OCc1ccccc1	17 nM	
O=C(O)[C@@H](CCC(=O)N1c2ccccc2C[C@H]1C(=O)O)N(Cc1ccccc1)C(=O)OCc1ccccc1	10000 nM	
O=C(NCCCCC(NC(=O)OCc1ccccc1)C(=O)N[C@H](CCC(=O)N1c2ccccc2C[C@H]1C(=O)O)C(=O)O)OCc1ccccc1 (some centres undefined)	61 nM	
O=C(CCc1ccccc1)N[C@H](CCC(=O)N1c2ccccc2C[C@H]1C(=O)O)C(=O)O	40 nM	inhibition in vivo at 1 mg/kg (Rattus norvegicus [2]): 76%
N[C@H](CCC(=O)N1c2ccccc2C[C@H]1C(=O)O)C(=O)O	10000 nM	
CCOC(=O)[C@@H](CCC(=O)N1c2ccccc2C[C@H]1C(=O)O)NC(=O)c1cccnc1	2200 nM	inhibition in vivo at 1 mg/kg (Rattus norvegicus [2]): 100%; inhibition in vivo at 10 mg/kg (Rattus norvegicus [3]): 30%
O=C(O)[C@@H](CCC(=O)N1c2ccccc2C[C@H]1C(=O)O)NS(=O)(=O)Cc1ccccc1	29 nM	
O=C(N[C@H](CCC(=O)N1c2ccccc2C[C@H]1C(=O)O)C(=O)O)c1ccccc1	28 nM	inhibition in vivo at 0.1 mg/kg (Rattus norvegicus [4]): 55%
COc1ccc(N(CC(=O)O)C(=O)CC[C@@H](NC(=O)OCc2ccccc2)C(=O)O)cc1OC	21 nM	
O=C(N[C@H](CCC(=O)N1c2ccccc2CCC1C(=O)O)C(=O)O)OCc1ccccc1 (some centres undefined)	88 nM	
O=C(N[C@H](CCC(=O)N1c2ccccc2C[C@H]1C(=O)OCc1cccnc1)C(=O)O)OCc1ccccc1	350 nM	inhibition in vivo at 1 mg/kg (Rattus norvegicus [2]): 70%; inhibition in vivo at 10 mg/kg (Rattus norvegicus [3]): 15%
NC(=O)[C@@H]1Cc2ccccc2N1C(=O)CC[C@@H](NC(=O)OCc1ccccc1)C(=O)O	160 nM	
CN(C)CCOC(=O)[C@@H]1Cc2ccccc2N1C(=O)CC[C@@H](NC(=O)OCc1ccccc1)C(=O)O	7 nM	
O=C1OCN(C(=O)OCc2ccccc2)[C@@H]1CCC(=O)N1c2ccccc2C[C@H]1C(=O)O	52 nM	
O=C(O)CN(C(=O)CC[C@@H](NC(=O)OCc1ccccc1)C(=O)O)C1CCCC1	40 nM	
O=C(N[C@H](CCC(=O)N1c2ccccc2C[C@H]1C(=O)O)C(=O)O)c1cccnc1	24 nM	inhibition in vivo at 1 mg/kg (Rattus norvegicus [5]): 0%; inhibition in vivo at 0.1 mg/kg (Rattus norvegicus [4]): 79%
CCOC(=O)[C@@H]1Cc2ccccc2N1C(=O)CC[C@@H](NC(=O)OCc1ccccc1)C(=O)O	4700 nM	
O=C(Nc1ccccc1)N[C@H](CCC(=O)N1c2ccccc2C[C@H]1C(=O)O)C(=O)O	44 nM	
O=C(NC(CCC(=O)N1c2ccccc2C[C@@H]1C(=O)O)C(=O)O)OCc1ccccc1 (some centres undefined)	7 nM	inhibition in vivo at 1 mg/kg (Rattus norvegicus [5]): 0%; inhibition in vivo at 0.1 mg/kg (Rattus norvegicus [4]): 70%
O=C(N[C@H](CCC(=O)N1[C@H](C(=O)O)C[C@@H]2CCCC[C@@H]21)C(=O)O)OCc1ccccc1	2.7 nM	
Cc1ccc(S(=O)(=O)N[C@H](CCC(=O)N2c3ccccc3C[C@H]2C(=O)O)C(=O)O)cc1	20 nM	
